Sampled rows, rich in hits. Any-hit rate of the full collection: about 2.3%.
TRPC6 activator: activators of mouse TRPC6 channel. Q61143. HEK293-TRPC6 membrane potential dye fluorescence; stronger effect = higher value. B-score at 10 µM. 310,000 compounds, 0.13% hits. AID 2550;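 active = B-score of the integrated fluorescence ratio above library mean plus 3 SD, and starting fluorescence ratio within library mean plus 5 SD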;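 also: higher score means more depolarization so channel activation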
Target sequence (Q61143 whole entry, looked up): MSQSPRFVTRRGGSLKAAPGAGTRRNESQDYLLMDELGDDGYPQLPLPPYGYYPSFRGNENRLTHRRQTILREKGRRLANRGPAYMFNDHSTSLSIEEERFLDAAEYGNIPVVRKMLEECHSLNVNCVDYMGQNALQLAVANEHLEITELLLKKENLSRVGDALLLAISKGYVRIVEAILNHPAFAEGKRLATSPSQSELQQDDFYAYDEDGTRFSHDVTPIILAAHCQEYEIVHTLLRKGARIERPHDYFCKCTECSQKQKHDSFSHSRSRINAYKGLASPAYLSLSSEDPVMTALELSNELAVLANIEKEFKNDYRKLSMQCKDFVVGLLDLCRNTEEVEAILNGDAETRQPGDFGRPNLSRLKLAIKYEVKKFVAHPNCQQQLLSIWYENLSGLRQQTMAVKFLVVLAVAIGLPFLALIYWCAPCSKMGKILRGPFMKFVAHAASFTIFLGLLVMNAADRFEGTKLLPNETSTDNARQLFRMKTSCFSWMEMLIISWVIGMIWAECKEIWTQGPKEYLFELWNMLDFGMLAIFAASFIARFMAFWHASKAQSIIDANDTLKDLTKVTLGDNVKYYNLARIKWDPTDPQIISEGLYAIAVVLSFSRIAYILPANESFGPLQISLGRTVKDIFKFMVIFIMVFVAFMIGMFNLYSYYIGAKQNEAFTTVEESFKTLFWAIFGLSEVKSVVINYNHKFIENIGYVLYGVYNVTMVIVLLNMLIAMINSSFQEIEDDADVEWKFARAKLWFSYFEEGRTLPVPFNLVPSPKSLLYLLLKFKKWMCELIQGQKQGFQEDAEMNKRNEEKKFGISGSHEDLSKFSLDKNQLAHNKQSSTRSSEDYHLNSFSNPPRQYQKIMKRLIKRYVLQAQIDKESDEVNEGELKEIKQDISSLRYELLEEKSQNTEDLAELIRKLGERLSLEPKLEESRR
TRPC4 agonist: opens the mouse TRPC4 cation channel; AID 2237; B-score at 10 µM; Q9QUQ5; 310,000 compounds, 0.49% hits; HEK293 TRPC4beta/mu-opioid, Fluo4 calcium fluorescence; stronger effect = higher value;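 active = B-score above 5 SD of library B-scores, and initial fluorescence ratio not above library mean plus 5 SD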;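 also: positive B-score marks a calcium rise read as TRPC4 activation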
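Incubation: 45 min room-temperature Fluo4 loading, 110 s read / System: HEK293 cells stably co-expressing mouse TRPC4beta and mu-opioid receptor / Signal: Fluo4 fluorescence, kinetic / Control set: buffer (low) and maximal DAMGO (high) / Measure: integrated baseline-normalised fluorescence ratio, converted to per-well B score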
TRPC4 potent: allosteric potentiators of mouse TRPC4 channel; 310,000 compounds, 0.42% hits; HEK293 TRPC4beta/mu-opioid, DAMGO EC20, Fluo-4 Ca2+ flux; stronger effect = higher value; Q9QUQ5; B-score at 10 µM;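 active = B-score of calcium response area above 5 SD of library B-scores, with initial fluorescence ratio within 5 SD of library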
TRPC4 block: TRPC4 (mouse) channel inhibition. 300,000 compounds, 0.39% hits. B-score at 10 µM. HEK293 TRPC4beta/mu-opioid, DAMGO-evoked Fluo4 calcium flux; stronger effect = lower value. Q9QUQ5;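 active = B-score over 3 SD under the library average, no early fluorescence shift, positive overall ratio signal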
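Signal: kinetic Fluo4 fluorescence imaging of calcium influx. Material: stable TRPC4beta/mu-opioid receptor HEK293 cells. Probe or stimulus: DAMGO in two steps, submaximal then maximal.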
TRPC6 inh: inhibitors of mouse TRPC6 channel; B-score at 10 µM; Q61143; HEK293-TRPC6, membrane potential dye, ACh-evoked depolarization; stronger effect = lower value; 310,000 compounds, 1.1% hits; AID 2553;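 active = B-score under library mean minus 3 SD, initial fluorescence not abnormally high, positive integrated signal ratio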;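 also: B-score derived from integrated fluorescence ratio over the kinetic read; more negative B-score means stronger inhibition of depolarization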
TRPC4 spec 2: second check of whether TRPC6 inhibitors also affect mouse TRPC4. 920 compounds, 42% hits. inhibition, % at 10 µM. shares compounds with TRPC6 inh. HEK293 TRPC4/MOR, membrane potential dye fluorescence; channel activated by saturating DAMGO dose;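 active = compounds whose fluorescence signal differed from control wells by over 3 SD, either direction, in both duplicate plates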
TRPC4 spec: mouse TRPC4 off-target activity of TRPC6 inhibitors. shares compounds with TRPC6 inh. HEK293 TRPC4/mu-opioid, membrane potential fluorescence. activity change, negative = inhibition, % at 10 µM. 920 compounds, 61% hits. AID 2777;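 active = rise or fall in signal beyond 3 SD of buffer-only wells in both replicate plates, either sign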;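 also: integrated kinetic ratio of fluorescence range over baseline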
HEK293 MPD ctr 2-1: second counter-screen for TRPC6 inhibitors: parental HEK293 cells | shares compounds with TRPC6 inh | signal change vs control, % at 10 µM | AID 2779 | 920 compounds, 31% hits | parental HEK293 membrane potential dye fluorescence; maximal acetylcholine challenge after compound addition;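 active = membrane potential signal moving either way by over 3 SD of the maximum-effect control, in both duplicate plates, meaning non-specific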
HEK293 MPD ctr-1: counter-screen for TRPC6 inhibitors: effect in parental HEK293 cells; 920 compounds, 60% hits; parental HEK293 membrane potential dye fluorescence; membrane potential signal change, % at 10 µM; shares compounds with TRPC6 inh;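 active = membrane potential signal shifting up or down by more than 3 SD of buffer-only wells, on both duplicate plates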
HEK293 MPD ctr-2: checks TRPC6 modulator effects in parental HEK293 cells. shares compounds with TRPC6 inh. 2,400 compounds, 51% hits. membrane potential signal change, % at 10 µM. membrane potential dye fluorescence;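 active = membrane potential signal moves up or down beyond 5 SD from buffer-only wells, on both duplicate plates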
HEK293 MPD ctr 2-2: parental HEK293 nonspecific activity of TRPC6 modulators, second screen; shares compounds with TRPC6 inh; membrane potential dye fluorescence; after compound, maximal acetylcholine stimulation; inhibition, % at 10 µM; 2,400 compounds, 14% hits;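 active = membrane potential signal drops by more than 5 SD from the mean control signal, in both duplicate plates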
TRPC4 ctr mod: selectivity of TRPC6 modulators against mouse TRPC4. shares compounds with TRPC6 inh. HEK293 TRPC4/mu-opioid, membrane potential fluorescence. percent change from control (negative = decrease, positive = increase), % at 10 µM. 2,400 compounds, 69% hits. AID 488927;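 active = membrane potential signal moved up or down beyond 5 SD of buffer control wells, in both duplicate plates, actives on both sides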
TRPC4/MOR inh 2: mouse TRPC4 off-target activity of TRPC6 modulators, second screen; inhibition, % at 10 µM; 2,400 compounds, 55% hits; AID 488928; shares compounds with TRPC6 inh; HEK293 TRPC4/mu-opioid, membrane potential dye fluorescence; stimulated with maximal-effect DAMGO;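 active = drop in membrane potential signal beyond 5 SD of the control wells in both duplicate plates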;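 also: TRPC4 counter screen for TRPC6 hits run under conditions tuned for TRPC6 not TRPC4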
TRPC6 block conf: confirmation of mouse TRPC6 inhibitors | shares compounds with TRPC6 inh | HEK293-TRPC6, membrane potential dye, ACh-evoked depolarization | inhibition, % at 10 µM | 3,300 compounds, 43% hits;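 active = fluorescence ratio falls more than 5 SD below the full-stimulation control mean, in both duplicate runs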;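 also: integrated fluorescence ratio of peak minus minimum over baseline after agonist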
TRPC6 act confirm: confirmation of mouse TRPC6 activators | 2,800 compounds, 11% hits | activation, % at 10 µM | HEK293-TRPC6 membrane potential dye fluorescence, FDSS | AID 488961 | shares compounds with TRPC6 inh;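 active = ratio signal rise beyond 5 SD above unstimulated control wells' mean, seen in both duplicate runs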
Of the large screens only hits and unclear results are named; the others gave an inactive call (follow-up assays come after a bar, where shown); ! = not active in a repeat.

O=C(CSc1ncccn1)N1CCN(C(c2ccccc2)c2ccccc2)CC1	TRPC6 inh -7.9 | TRPC4 spec 2 inactive | TRPC4 spec 1.9% | HEK293 MPD ctr 2-1 inactive | HEK293 MPD ctr-1 1.4% | TRPC6 block conf 76%
COCCNC(=S)N1CCOCC1	none
O=C(c1ccco1)N1CCN(C(=O)c2ccccc2OC(=O)C23CC4CC(CC(C4)C2)C3)CC1	none
CC(=O)c1ccc(NC2=C(N3CCOCC3)C(=O)c3ccccc3C2=O)cc1	none
CCN1CCC[C@H]1CNC(=O)c1c(O)c(Cl)cc(Cl)c1OC	TRPC6 inh -7.4! | TRPC4 spec 2 inactive | TRPC4 spec inactive | HEK293 MPD ctr 2-1 inactive | HEK293 MPD ctr-1 inactive | TRPC6 block conf inactive | TRPC6 act confirm inactive
CCN1CCN(S(=O)(=O)c2ccc(C(=O)Nc3sc4c(c3C(N)=O)CCN(CC)C4)cc2)CC1	TRPC6 inh -10 | HEK293 MPD ctr-2 -144% | HEK293 MPD ctr 2-2 inactive | TRPC4 ctr mod -27% | TRPC4/MOR inh 2 37% | TRPC6 block conf 58% | TRPC6 act confirm inactive
COC(=O)C1CCN(c2ccc(Cl)nn2)CC1	none
COc1ccc(CNCC(O)COc2ccc(C(C)(C)c3ccccc3)cc2)cc1 (stereo not drawn)	none
CCc1cccc(NC(=O)C2CCCN(S(=O)(=O)c3cccs3)C2)c1 (stereo not drawn)	none
COc1ccc(C(=O)N2CCCC2(C#N)c2ccccc2)cc1[N+](=O)[O-] (stereo not drawn)	TRPC6 inh -7.6 | TRPC4 spec 2 inactive | TRPC4 spec 0.7% | HEK293 MPD ctr 2-1 inactive | HEK293 MPD ctr-1 inactive | TRPC6 block conf inactive | TRPC6 act confirm inactive
CC1C=CCC2C(=O)N(c3cc(Cl)ccc3O)C(=O)C12 (stereo not drawn)	none
CC(=O)c1cccc(S(=O)(=O)NCCC(=O)O)c1	none
CC1CCN(C(=O)c2ccc(COc3ccccc3Cl)o2)CC1	TRPC6 inh -6.2 | HEK293 MPD ctr-2 121% | HEK293 MPD ctr 2-2 inactive | TRPC4 ctr mod 25% | TRPC4/MOR inh 2 inactive | TRPC6 block conf inactive | TRPC6 act confirm inactive
N=c1c2c(n(Cc3ccc(F)cc3)c3c1CCC3)CCCC2	TRPC6 inh -5.4 | HEK293 MPD ctr-2 -188% | HEK293 MPD ctr 2-2 inactive | TRPC4 ctr mod -30% | TRPC4/MOR inh 2 30% | TRPC6 block conf inactive | TRPC6 act confirm inactive
CCOc1ccc(S(=O)(=O)N2CCN(C(=O)CCC(=O)N3CCOCC3)CC2)cc1	none
NC(=Nc1ccccc1)NC(=O)c1nc(Cl)c(N)nc1N	none
COc1ccc(C(=O)/C(C#N)=N/Nc2ccc([N+](=O)[O-])cc2)cc1	TRPC6 inh -5.72 | HEK293 MPD ctr-2 inactive | HEK293 MPD ctr 2-2 inactive | TRPC4 ctr mod inactive | TRPC4/MOR inh 2 inactive | TRPC6 block conf inactive | TRPC6 act confirm inactive
CCCNc1c(NS(=O)(=O)c2cccc(C#N)c2)c(=O)oc2ccccc12	none
Cc1ccc(Nc2c(-c3ccccn3)nc3cc(C)ccn23)cc1	TRPC6 inh -5.46 | HEK293 MPD ctr-2 -134.0% | HEK293 MPD ctr 2-2 inactive | TRPC4 ctr mod -27.0% | TRPC4/MOR inh 2 71.5% | TRPC6 block conf inactive | TRPC6 act confirm inactive
O=c1c2cc(Br)ccc2nc2n1CCCCC2	TRPC6 inh -7.8 | TRPC4 spec 2 inactive | TRPC4 spec inactive | HEK293 MPD ctr 2-1 inactive | HEK293 MPD ctr-1 inactive | TRPC6 block conf inactive | TRPC6 act confirm inactive
CC(=O)NCCC(=O)N(Cc1ccccc1)c1nc2c(C)cccc2s1	none
N=c1c2c(n(Cc3ccccc3)c3c1CCC3)CCC2	TRPC4 block -6, TRPC6 inh -7.6 | TRPC4 spec 2 68% | TRPC4 spec -24% | HEK293 MPD ctr 2-1 20% | HEK293 MPD ctr-1 -394% | TRPC6 block conf 65% | TRPC6 act confirm inactive
Cc1onc(-c2c(F)cccc2Cl)c1C(=O)NC(=S)Nc1c(C)n(C)n(-c2ccccc2)c1=O	TRPC6 inh -9.2 | TRPC4 spec 2 inactive | TRPC4 spec inactive | HEK293 MPD ctr 2-1 38% | HEK293 MPD ctr-1 inactive | TRPC6 block conf inactive | TRPC6 act confirm inactive
Cc1cc(C)c2cc3c(ccn3C3OC[C@H](O)[C@H](O)[C@H]3O)cc2n1 (stereo partly drawn)	TRPC6 inh -7.08 | HEK293 MPD ctr-2 inactive | HEK293 MPD ctr 2-2 inactive | TRPC4 ctr mod -67.5% | TRPC4/MOR inh 2 34.0% | TRPC6 block conf inactive | TRPC6 act confirm inactive
CCN(CC)CCCN(C(=O)c1ccc(OC)cc1)c1nc(-c2ccc(OC)cc2)cs1	TRPC6 inh -9.1 | TRPC4 spec 2 24% | TRPC4 spec -18% | HEK293 MPD ctr 2-1 inactive | HEK293 MPD ctr-1 inactive | TRPC6 block conf 77% | TRPC6 act confirm inactive
CCCn1cc(C(=O)OCC)c(=O)c2cc(F)c(F)cc21	none
O=C(CN1CCOCC1)Nc1ccc([N+](=O)[O-])cc1	none
Brc1ccc(CNc2nc3ccccc3n2CCN2CCCCC2)cc1	TRPC6 inh -5.17 | HEK293 MPD ctr-2 inactive | HEK293 MPD ctr 2-2 inactive | TRPC4 ctr mod 15.0% | TRPC4/MOR inh 2 89.0% | TRPC6 block conf 38.0% | TRPC6 act confirm inactive

Compound activity from PubChem BioAssay.
